{"data": "Measured values gathered from unrelated publications", "target": "Tyrosine-protein kinase CSK (CSK, Homo sapiens, UniProt P41240)", "note": "Each line is one published result; the experiments were not run side by side."}
{"Structure (SMILES)": "COc1ccc2oc(-c3ccc4nc(N)oc4c3)c/c(=N\\c3ccccc3NC(=O)CCN)c2c1", "observed": "cell-free assay", "concentration": "1 µM", "endpoint": "remaining signal", "value": "119%"}
{"Structure (SMILES)": "CCCCC(=O)Nc1ccc(-c2ccc3ncn(CCC)c(=O)c3c2)cn1", "observed": "binding", "technique": "competition with immobilised ligand", "concentration": "0.5 µM", "endpoint": "remaining binding", "value": "94%"}
{"Structure (SMILES)": "CO[C@@H]1[C@H](N(C)C(=O)c2ccccc2)C[C@H]2O[C@]1(C)n1c3ccccc3c3c4c(c5c6ccccc6n2c5c31)C(=O)NC4", "observed": "enzyme activity", "action": "inhibitor", "concentration": "1 µM", "endpoint": "inhibition", "value": "0%"}
{"Structure (SMILES)": "Cc1ccc(NC(=O)c2ccnc(C(F)(F)F)c2)cc1-c1cc(OCCO)nc(N2CCOCC2)c1", "observed": "binding", "technique": "competition with immobilised ligand", "concentration": "1 µM", "endpoint": "remaining binding", "value": "95%"}
{"Structure (SMILES)": "CC#CC(=O)N1CCC[C@H]1c1nc(-c2ccc(C(=O)Nc3ccccn3)cc2)c2c(N)nccn12", "observed": "enzyme activity", "action": "inhibitor", "concentration": "1 µM", "endpoint": "inhibition", "value": "32%"}
{"Structure (SMILES)": "C1=C/COCc2cc(ccc2OCCN2CCCC2)Nc2nccc(n2)-c2cccc(c2)COC/1", "observed": "cell-free assay", "concentration": "0.1 µM", "endpoint": "remaining signal", "value": "88%"}
{"Structure (SMILES)": "CN1CCN(C(=O)c2ccc(NC(=O)Nc3ccc(N(C)c4ccnc(Nc5ccc(CS(C)(=O)=O)cc5)n4)cc3)cc2)CC1", "observed": "binding", "technique": "competition with immobilised ligand", "concentration": "1 µM", "endpoint": "remaining binding", "value": "62%"}
{"Structure (SMILES)": "C#Cc1cc(-c2cc(Nc3nc(N[C@@H](C)c4ccc(F)cn4)ncc3Cl)n[nH]2)ccc1C=O", "observed": "enzyme activity", "action": "inhibitor", "concentration": "0.2 µM", "endpoint": "inhibition", "value": "14%"}
{"Structure (SMILES)": "Cc1cc(O)c(-c2ccc([C@@H](C)CN(C)C)cc2)c2c1[nH]c(=O)c1sccc12", "observed": "enzyme activity", "action": "inhibitor", "concentration": "0.1 µM", "notes": "lysate", "endpoint": "inhibition", "value": "2.59%"}
